Compound activity deposited in PubChem BioAssay by several laboratories.
STAT3 blocker = IL-6 driven STAT3 reporter inhibitors, primary screen, U3A cells, luciferase, luminescence, MLSCN library; 0.89% of 190,000 active; inhibition, % at 5.5 µM; IL-6 STAT3-luciferase reporter; host cell line lacks STAT1;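 active means inhibition above the mean inhibition across all screened compounds plus 3 SD, cut at about 44% in these data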;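 further: 0% = DMSO only wells and 100% = 100 µM nifuroxazide control wells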
STAT1 blocker = STAT1 signaling inhibitors, primary screen, cell-based, HTS, luciferase reporter; 0.35% of 200,000 active; AID 920, 2007; inhibition, % at 5.5 µM; NIH 3T3 STAT1-luciferase reporter, IFN-gamma, luminescence;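 active means inhibition above a set limit, the mean inhibition across all tested compounds plus 3 SD, cut at about 34% in these data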;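 further: 0% = IFN-gamma with DMSO and 100% = IFN-gamma with 300 µM nifuroxazide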
APP 5'UTR act = activators of APP 5'UTR luciferase reporter, primary screen, SH-SY5Y cells. 1% of 190,000 active. activation, % at 2 µM. AID 1276, 2008. SH-SY5Y APP 5'UTR luciferase reporter, luminescence; zero percent = DMSO vehicle wells;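 active means activation above a set limit, based on mean plus 3 SD of controls, cut at about 140% in these data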
STAT1 activator = STAT1 signaling activators, primary screen, cell-based, HTS, luciferase reporter. activation (% of control), % at 5.5 µM. 2.6% of 200,000 active. NIH 3T3 STAT1-luciferase reporter, IFN-gamma, luminescence; 100% = IFN-gamma alone, no compound. AID 932, 2007;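 active means activation above the screen-wide mean activation plus 3 SD, cut at about 130% in these data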;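 further: raw ratio to IFN-gamma control signal so 100% means no change and 0% no light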
STAT3 act = IL-6 driven STAT3 reporter potentiators, primary screen, U3A cells, luciferase, luminescence, MLSCN library; activation (% of control), % at 5.6 µM; IL-6 STAT3-luciferase reporter; 100% = signal with IL-6 EC80 alone; 0.91% of 190,000 active;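 active means activation above the screen-wide mean of compound activation plus 3 SD, cut at about 130% in these data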;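 further: 0% = background luminescence of wells with medium and substrate only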
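Test system: STAT3-luciferase reporter U3A cells; Detection: reporter luminescence signal; Times: 1 h compound pre-exposure, 6 h IL-6 stimulation, 37 °C; Benchmarks: IL-6-only high control; Also added: IL-6 stimulus at 33 ng/mL final.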
NF-kB neuron act = activators of NF-kB expression in neurons, primary screen, cell-based, HTS. human neuronal cells, NF-kB reporter expression; active compounds read high. fold change at 12.5 µM. 1.6% of 190,000 active. AID 1239, 2008; in the data active means fold change above about 3.3
Active calls of the source: *; / = no result given. A selection: hits, their analogues and other compounds. The true share with any hit is near 5.1%.

SMILES	STAT3 blocker	STAT1 blocker	APP 5'UTR act	STAT1 activator	STAT3 act	NF-kB neuron act
Cc1nn(C)c(C(=O)NNC(=S)NC2CCCCC2)c1Br	23	-32	37	126	84	1.9
Clc1ccc(N2CCN(c3cnc4ccccc4n3)CC2)cc1	21	-23	-4	122	83	2.1
COCCn1c(=NC(=O)c2ccc(S(=O)(=O)N3CCc4ccccc4C3)cc2)sc2cc(S(N)(=O)=O)ccc21	-29	-3	9	102	135*	1.1
COc1ccc2nc(NC(=O)C3COc4ccccc4O3)sc2c1 (centres undefined)	35	-12	132	111	75	3.4*
CNC(=O)c1sc(-c2ccc(Cl)cc2)nc1C	13	-45	/	142*	89	2.1
CCN1C/C(=C\c2cccc(C)c2)c2nc3ccccc3c(C(=O)O)c2C1	-5	1	-12	99	104	0.93
CN(C)Cc1c(-c2ccc(Cl)cc2)nc2ccccn12	9	-48	65	141*	97	2.9
CCn1cnc2cc(NCc3nc4ccccc4n3C)ccc21	22	-26	146*	124	86	5.5*
CCCc1ccc(OCc2nc(-c3ccc(NC(=O)c4ccco4)cc3)no2)cc1	-6	-33	61	133*	108	2.3
c1cncc(-c2nnc(SCCSc3nnc(-c4cccnc4)o3)o2)c1	7	3	-7	97	97	/
O=C(CC1CCCC1)Nc1nc2ccccc2[nH]1	-6	-48	91	144*	109	2.3
CN(Cc1ccon1)C(=O)CC1C(=O)NCCN1CC(C)(C)C (centres undefined)	8	0	4	99	98	1.2
CCC1CCc2c(sc(NC(=O)c3ccco3)c2C(N)=O)C1 (centres undefined)	-8	-40	84	131*	108	2.6
CSc1nc2ccc(S(=O)(=O)N3CCCCC3)cc2s1	4	10	-6	91	102	1
c1ccc2oc(SCc3cn4ccccc4n3)nc2c1	12	-33	125	131*	93	3.4*
CCN1C/C(=C/c2ccc(N3CCOCC3)cc2)C(=O)/C(=C/c2ccc(N3CCOCC3)cc2)C1	-6	-3	-7	103	111	5.3*
O=C(Nc1cc2c(cc1Cl)OCCCO2)c1ccco1	2	-53	50	146*	102	2.4
Cc1[nH]n2c(=O)c3c(nc2c1-c1ccc(Cl)cc1)CCC3	11	-6	42	104	96	1.5
Cc1cccc(NC(=S)c2nc3ccccc3s2)c1	-31	-48	205*	143*	134*	3.9*
CC(C)(C)NS(=O)(=O)c1ccc(CCC(=O)N2CCCC2)cc1	-2	-8	15	106	103	1.1
Brc1ccc(-c2nnc(-c3cccnc3)c3conc23)cc1	-37	-2	-7	102	134*	/
CC(=O)c1cccc(NS(=O)(=O)c2ccc(N/C=C/C(=O)c3ccc(F)cc3)cc2)c1	8	-4	3	103	96	0.55
COc1cccc(-c2nnc3n2N=C(c2cc(OC)ccc2OC)CS3)c1	-1	-4	9	103	105	1.1
CCOC(=O)N1CCN(C(=O)c2cccc(OC)c2O)CC1	-3	1	3	99	103	1.2
c1ccc(Sc2cnc3ccccc3n2)cc1	-12	-36	38	134*	110	1.6
SMILES	STAT3 blocker	STAT1 blocker	APP 5'UTR act	STAT1 activator	STAT3 act	NF-kB neuron act
Cc1nc2ncnn2c(C)c1CCC(=O)N1CCc2ccccc21	6	7	2	94	101	1.1
O/N=C/c1ccn(-c2ccc(Br)cc2)c1	0	-34	57	131*	102	2
Brc1ccc(/C=N/Nc2ccc3ccccc3n2)cc1	2	-28	30	126	99	3.3
NC1=NN=C(c2ccc3c(c2)OCCO3)CS1	66*	49*	81	54	47	1.6
Cc1cc(C)c(C(=O)CSc2nc3ccccc3c(=O)[nH]2)cc1C	8	0	-4	102	97	1.2
COC(=O)c1sc(NC(=O)COc2ccccc2OC)nc1C	19	-9	45	108	87	1.2
O=C(c1cnc(-c2ccc(Cl)cc2)s1)c1ccc(Cl)cc1Cl	4	-5	-6	104	98	1.6
O=C(/C=C/c1ccccc1Cl)NCc1cccs1	-12	-35	31	131*	108	2
Cc1ccc(C(=O)c2cc3ccccc3o2)cc1C	-4	-40	127	136*	107	3.7*
c1ccn2c(SCc3cn4ccsc4n3)nnc2c1	-11	-42	45	138*	112	2.2
CCCC(=O)Nc1sc2c(c1C#N)CCCCC2	-17	-20	14	118	116	3.9*
CC(=O)Nc1ccc(S(=O)(=O)NCC(=O)OCC(=O)c2cc(C)n(-c3ccc4c(c3)OCO4)c2C)cc1	-11	3	-5	98	107	0.94
C=CS(=O)(=O)c1sc(Cl)c(N2CCOCC2)c1[N+](=O)[O-]	16	-33	-31	129*	92	1.1
Cc1cc(C)nc(/N=C(\N)Nc2ccc(OCc3ccccc3)cc2)n1	26	4	-6	95	81	0.79
CNS(=O)(=O)c1cc(C(=O)OCC(=O)NC2CCCc3ccccc32)ccc1Cl (centres undefined)	2	4	1	97	101	0.91
CN(C)c1cccc(C(=O)Nc2cccc(F)c2)c1	3	-34	67	132*	100	3
CC1(c2ccc(Cl)cc2)NC(=O)N(CC(=O)NC(=O)NCc2ccco2)C1=O (centres undefined)	0	3	-17	98	104	1.1
CC(=O)Oc1ccccc1C1=NN(C(=O)/C=C/c2ccccc2)C(c2ccccc2)C1 (centres undefined)	19	3	11	98	83	0.5
Cc1ccc(N=c2sc(C)c(C)n2C)cc1	3	-38	46	133*	101	1.9
CC(=O)NCc1cc(-c2ccc(Cl)cc2)no1	8	-11	17	110	101	1.1
Cc1ccc(-n2nc(C)c3c2OC(N)=C(C#N)C3c2ccccc2F)cc1 (centres undefined)	-43	18	-47	84	146*	1
CC(=O)OC1CC(C)(C)N(OC(=O)c2ccccc2)C(C)(C)C1	6	-1	22	99	99	1.3
COc1ccc2c(c1OC)C(=O)N1c3ccccc3C(=O)N(c3ccccc3)C21 (centres undefined)	49*	53*	-8	51	61	0.28
